Data set [1] has as its system primary canine T cell cancers (T cell lymphoma, TZL, T-CLL) neoplastic T lymphocytes. The experiment in a line: In vitro BH3 mimetics sensitivity cell kill assay, primary canine T cell cancers. In kind it is cell-based. Particulars: dog 26, multicentric large T cell lymphoma, neoplastic CD3+ nodal T cells, 24 h.
In data set [2] the test system is MDCK immortalized canine kidney cells. The experiment in a line: Cell viability after 24h treatment, MDCK cell line. The class given is cell-based, dog. Summed up:
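MDCK canine kidney cells were kept in DMEM with 10% FCS and penicillin/streptomycin at 37°C, 5% CO2, for at most four passages, and tested Mycoplasma-negative. As a control line they were given a BH3 mimetic at 2 nM–10 μM, with 0.001% DMSO as the negative control, for 24 h.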

The subject of data set [3] is canine osteosarcoma cell line OSCA40. The experiment in a line: Cell viability after 24h treatment, OSCA40 cell line. In kind it is cell-based, dog. The settings on record: OSCA40, 24h. The method, boiled down: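 OSCA40 canine osteosarcoma cells were kept in α-MEM with 10% FCS, 10 mM L-glutamine and penicillin/streptomycin at 37°C, 5% CO2, for at most four passages, and tested Mycoplasma-negative. As a control line they were given a BH3 mimetic at 2 nM–10 μM, with 0.001% DMSO as the negative control, for 24 h.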

Data set [4] relates to human B‐cell acute lymphoblastic leukemia cell line RS4;11. Briefly: Cell viability after 24h treatment, RS4. The settings on record: RS4;11 positive control. In kind it is cell-based. The method, boiled down:
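RS4;11 human B-ALL cells had their identity genetically confirmed and were grown in RPMI with 10% FCS and penicillin/streptomycin at 37°C, 5% CO2, for at most four passages. They were run as a control with each experiment at 1 × 10^5 cells/well in single replicates, given a BH3 mimetic at 2 nM–10 μM or 0.001% DMSO for 24 h at 37°C.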

For data set [5] the following is noted: people, 400 mg daily dosing; cited from earlier work.
For data set [6] the following is noted: dogs, 20 mg/kg once a day; cited from earlier work.
For another data set, the system named is Beagles. The settings on record: 2 to 20 mg/kg PO daily for up to 9 months; cited from earlier work.
The test system of the next data set is human DLBCL (hDLBCL). Particulars: single‐agent treatment; cited from earlier work.

Read-outs that look alike come from different tables or passages of the source.

The term EC50 denotes the midpoint of the concentration-response curve. A higher EC50 goes with a need for much substance.

With `CC1(C)CCC(c2ccc(Cl)cc2)=C(CN2CCN(c3ccc(C(=O)NS(=O)(=O)c4ccc(N[C@H](CCN5CCOCC5)CSc5ccccc5)c(S(=O)(=O)C(F)(F)F)c4)cc3)CC2)C1` [NAV, navitoclax], the EC50 in data set [1] was 20.8 nM. Further, the “sensitivity in vitro” value in data set [2] and in data set [3] was “resistance” throughout.
As to `CC1(C)CCC(CN2CCN(c3ccc(C(=O)NS(=O)(=O)c4ccc(NCC5CCOCC5)c([N+](=O)[O-])c4)c(Oc4cnc5[nH]ccc5c4)c3)CC2)=C(c2ccc(Cl)cc2)C1` [VEN, venetoclax], the EC50 in data set [1] was determined as 7.9 nM. Also, the “sensitivity in vitro” value in data set [2] was “resistance”; in data set [3], “resistance”; in data set [4], “sensitive”. For the same compound, the results for the “area under the curve (AUC)” value in data set [5] and in data set [6] were 31.8 µg·h/mL and 73.6 µg·h/mL, respectively. For the same compound, in the data set with Beagles, the Other clinical toxicities result was “grade 2 weight loss associated with hyporexia, and leukotricia”. In addition, the “average reduction in circulating lymphocytes” value in the data set on Beagles is 81%. Further, the hematological finding result in the data set with Beagles is recorded as “mild anemia”. In addition, in the data set on human DLBCL (hDLBCL), the overall response rate was 18%.
